Experimental data taken from ChEMBL document CHEMBL5338759, “N-Phenyl-1-(phenylsulfonyl)-1H-1,2,4-triazol-3-amine as a New Class of HIV-1 Non-nucleoside Reverse Transcriptase Inhibitor” (J Med Chem, 2023).
The source made the active and inactive calls. No cut-off for these calls is given here.

Experiments:
TZM [1] = experiment: Cytotoxicity against human TZM-bl cells assessed as reduction in cell viability by MTS assay; format: functional
[2] = test system: Human immunodeficiency virus; experiment: Antiviral activity against wild type HIV IIIB infected in human TZM-bl cells; format: functional, organism-based; settings: Human immunodeficiency virus 1, IIIB
In short: (§1)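 TZM-bl cells (2x10⁵/mL) infected with HIV-1 IIIB grown in H9 cells, with 15 µg/mL DEAE-dextran; serial dilutions from 10 mM DMSO stocks, DMSO held constant (0.005% or 0.05%); 37°C, 5% CO₂, 48 hr; cells lysed, luciferase RLU read.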

[3] = Neurotoxicity in mouse primary neurons assessed as loss of MAP-2 intensity incubated for 48 hrs by imaging analysis; format: toxicity, cell-based; settings: neuron
In short: (§2)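 Primary E16 CD1 mouse cortex/hippocampus cultures (>95% neurons) treated at 20 days in vitro with 10X dilutions made in artificial CSF, final 0.1–10,000 nM, for 48 hr; fixed in methanol:acetic acid (97:3), stained for MAP-2; relative MAP-2 intensity and area quantified by image analysis, […] (±SD) fitted from dose response.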

[4] = Safety index, ratio of TC10 for neurotoxicity in mouse primary neurons assessed as loss of MAP-2 intensity to EC50 for antiviral activity against wild type HIV1 IIIB infected in human TZM-bl cells; format: toxicity, cell-based; settings: mouse primary neurons, TZM-bl cells
In short: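 Primary neuronal cultures from cortex/hippocampus of E16 CD1 mouse embryos (>95% neurons). Cells were then methanol:acetic acid-fixed and MAP-2 stained, and intensity was image-quantified. S-index = TC10/(100×EC50 vs HIV-1 IIIB in TZM-bl).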

[5] = molecular target: Human immunodeficiency virus type 1 reverse transcriptase (Human immunodeficiency virus 1, UniProt Q72547); experiment: Inhibition of HIV1 Reverse transcriptase incubated for 30 mins by fluorescence based analysis
[6] = Neurotoxicity in mouse primary neurons assessed as loss of MAP-2 intensity at 0.0001 to 10 uM incubated for 48 hrs by semi-quantitative analysis; settings: neuron
TZM [7] = experiment: Cytotoxicity against human TZM-bl cells assessed as reduction in viability incubated for 48 hrs by CellTiter-Blue cell viability assay
[8] = Selectivity ratio of IC50 for antiviral activity against wild type HIV1 IIIB infected in human TZM-bl cells to IC50 for antiviral activity against HIV1 harboring K103N mutant infected in human TZM-bl cells; format: toxicity, cell-based; settings: human immunodeficiency virus 1
In short: (§3)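 TZM-bl cells (2x10⁵/mL) with 15 µg/mL DEAE-dextran were infected with HIV-1 IIIB, A17 (K103N/Y181C) IIIB variant, or NL4-3-based NNRTI-resistant mutants. Compound was present at 0.05–500 nM (DMSO held constant, 0.005% or 0.05%) for 48 hr at 37°C, 5% CO₂.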

[9] = Selectivity ratio of IC50 for antiviral activity against wild type HIV1 IIIB infected in human TZM-bl cells to IC50 for antiviral activity against HIV1 harboring L100I/K103N double mutant infected in human TZM-bl cells; format: toxicity, cell-based; settings: human immunodeficiency virus 1; in short: as §3
[10] = Selectivity ratio of IC50 for antiviral activity against wild type HIV1 IIIB infected in human TZM-bl cells to IC50 for antiviral activity against HIV1 harboring Y181C mutant infected in human TZM-bl cells; format: toxicity, cell-based; settings: human immunodeficiency virus 1; in short: as §3
[11] = test system: Human immunodeficiency virus 1; experiment: Antiviral activity against HIV1 harboring K103N mutant infected in human TZM-bl cells; format: functional, organism-based; settings: Human immunodeficiency virus 1, TZM-bl
In short: (§4)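 TZM-bl cells (2x10⁵/mL) were infected with mutant virus in the presence of 15 µg/mL DEAE-dextran. A17 (IIIB variant) was grown in H9 cells; the other mutants were NL4-3-based plasmids transfected into 293T cells, then expanded in H9 cells. Compounds were tested at 0.05–500 nM (DMSO constant within an assay) for 48 hr at 37°C. Read-out was luciferase RLU from lysed cells, with at least 6 replicates over multiple days.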

[12] = test system: Human immunodeficiency virus 1; experiment: Antiviral activity against HIV1 harboring L100I/K103N double mutant infected in human TZM-bl cells; format: functional, organism-based; settings: Human immunodeficiency virus 1, TZM-bl
[13] = Selectivity index, ratio of CC50 for cytotoxicity against human TZM-bl cells assessed as reduction in cell viability by MTS assay to EC50 for antiviral activity against wild type HIV1 IIIB infected in human TZM-bl cells; format: toxicity, cell-based; settings: read-out: Ratio CC50/EC50
[14] = Selectivity ratio of IC50 for antiviral activity against wild type HIV1 IIIB infected in human TZM-bl cells to IC50 for antiviral activity against HIV1 harboring A17 mutant infected in human TZM-bl cells; format: toxicity, cell-based; settings: human immunodeficiency virus 1; in short: as §3
[15] = Selectivity index, ratio of CC50 for cytotoxicity against human TZM-bl cells assessed as reduction in cell viability by MTS assay to EC50 for antiviral activity against HIV1 harboring A17 mutant infected in human TZM-bl cells; format: toxicity, cell-based; settings: read-out: Ratio CC50/EC50
[16] = test system: Human immunodeficiency virus 1; experiment: Antiviral activity against HIV1 harboring Y181C mutant infected in human TZM-bl cells; format: functional, organism-based; settings: Human immunodeficiency virus 1, TZM-bl; in short: as §4
[17] = test system: Human immunodeficiency virus 1; experiment: Antiviral activity against wild type HIV1 IIIB infected in human TZM-bl cells; format: functional, organism-based; settings: Human immunodeficiency virus 1, IIIB; in short: as §1
[18] = test system: Human immunodeficiency virus 1; experiment: Antiviral activity against HIV1 harboring A17 mutant infected in human TZM-bl cells; format: functional, organism-based; settings: for IC50 / EC50: Human immunodeficiency virus 1, TZM-bl; in short: as §4
[19] = Neurotoxicity in mouse primary neurons assessed as loss of MAP-2 area incubated for 48 hrs by imaging analysis; format: toxicity, cell-based; settings: neuron; in short: as §2
Neuron [20] = experiment: Induction of calcium accumulation at delayed phase in primary mouse neuron at 1 uM; format: functional, cell-based
In short: (§5)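 Primary E16 CD1 mouse cortex/hippocampus neurons on coverslips, 14–18 days in vitro, loaded 30 min with 2 µM Fluo-4 AM in aCSF; three baseline images, then compound or vehicle in aCSF added at 1 µM final. Baseline fluorescence subtracted; changes averaged over all cells from at least triplicate runs, acute and delayed phases.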

Neuron [21] = experiment: Induction of calcium accumulation at acute phase in primary mouse neuron at 1 uM; format: functional, cell-based; in short: as §5

SMILES: Nc1nc(Nc2ccc(Cl)cc2)nn1S(=O)(=O)c1ccc2ccccc2c1
- Activity (TZM [1]): inactive
- IC50 [2]: 9.3 nM
- TC10 [3]: 6100 nM
- selectivity ratio [4]: 6.5
- IC50 [5]: 280 nM
- Activity [6]: Non-Toxic

SMILES: N#Cc1ccc2c(S(=O)(=O)n3nc(Nc4ccc(C#N)c(C#N)c4)nc3N)cccc2c1
- CC50 (TZM [1]): 28000 nM
- IC50 [2]: 0.32 nM
- CC50 (TZM [7]): 27000 nM
- Ratio IC50 [8]: 8.9
- TC10 [3]: 4500 nM
- Ratio IC50 [9]: 3500
- Ratio IC50 [10]: 140
- IC50 [11]: 5.9 nM
- selectivity ratio [4]: 140
- IC50 [12]: 1050 nM
- IC50 [5]: 350 nM
- selectivity ratio [13]: 130000
- Ratio IC50 [14]: 41
- selectivity ratio [15]: 570
- IC50 [16]: 3.7 nM
- Activity [6]: Non-Toxic
- EC50 [17]: 0.21 nM
- IC50 [18]: 1.3 nM

SMILES: Cc1nc(C)c(S(=O)(=O)n2nc(Nc3ccc(C#N)c(Cl)c3)nc2N)s1
- EC50 [17]: 0.879 nM
- EC50 [18]: 306 nM

SMILES: Nc1nc(Nc2ccc(Cl)cc2)n(S(=O)(=O)c2cnn(-c3ccc(C(F)(F)F)cn3)c2)n1
- EC50 [17]: < 100 nM
- Activity [18]: inactive

SMILES: N#CCc1ccc2c(S(=O)(=O)n3nc(Nc4ccc(C#N)c(Cl)c4)nc3N)cccc2c1
- EC50 [17]: 0.598 nM
- EC50 [18]: 153 nM

SMILES: Nc1nc(Nc2ccc(Cl)cc2)n(S(=O)(=O)c2ccc(Cl)s2)n1
- EC50 [17]: < 100 nM
- Activity [18]: inactive

SMILES: O=C1Nc2ccc(Cl)cc2[C@@](C#CC2CC2)(C(F)(F)F)O1 [EFAVIRENZ]
- CC50 (TZM [1]): > 5000 nM
- IC50 [2]: 0.66 nM
- TC10 [19]: 70 nM
- Activity (Neuron [20]): Active
- Activity [6]: Non-Toxic
- EC50 [17]: 0.68 nM
- Activity (Neuron [21]): inactive
- EC50 [18]: 18 nM

SMILES: CN(C)c1cccc2c(S(=O)(=O)n3nc(Nc4ccc(Cl)cc4)nc3N)cccc12
- EC50 [17]: 10.6 nM
- EC50 [18]: > 1000 nM

SMILES: N#Cc1ccc(Nc2nc(N)n(S(=O)(=O)c3c(Cl)nc4sccn34)n2)cc1
- EC50 [17]: 1.77 nM
- EC50 [18]: 705 nM

SMILES: N#Cc1ccc(Nc2nc(N)n(S(=O)(=O)c3cccc4cc(C#N)ccc34)n2)cc1
- CC50 (TZM [1]): 7800 nM
- IC50 [2]: 0.32 nM
- CC50 (TZM [7]): 7800 nM
- TC10 [19]: 50 nM
- Ratio IC50 [8]: 39
- TC10 [3]: 170 nM
- Ratio IC50 [9]: 6700
- Ratio IC50 [10]: 80
- IC50 [11]: 8.8 nM
- selectivity ratio [4]: 5.4
- IC50 [12]: 1500 nM
- IC50 [5]: 700 nM
- selectivity ratio [13]: 22000
- Ratio IC50 [14]: 240
- selectivity ratio [15]: 160
- IC50 [16]: 18 nM
- Activity [6]: Non-Toxic
- IC50 [17]: 0.23 nM
- IC50 [18]: 55 nM

SMILES: Cc1cc(C)c(S(=O)(=O)n2nc(Nc3ccc(Cl)cc3)nc2N)c(C)c1
- EC50 [17]: 32 nM

SMILES: CC(=O)Nc1nc(C)c(S(=O)(=O)n2nc(Nc3cc(Cl)c(Cl)cc3Cl)nc2N)s1
- EC50 [17]: > 1000 nM
- EC50 [18]: > 1000 nM

SMILES: N#Cc1ccc2c(S(=O)(=O)n3nc(Nc4ccc(C#N)c(Cl)c4)nc3N)cccc2c1
- CC50 (TZM [1]): 6000 nM
- selectivity ratio [13]: 17000
- selectivity ratio [15]: 240
- EC50 [17]: 0.42 nM
- EC50 [18]: 39.6 nM

SMILES: Cc1cc(/C=C/C#N)cc(C)c1Nc1ccnc(Nc2ccc(C#N)cc2)n1 [RILPIVIRINE]
- CC50 (TZM [1]): > 5000 nM
- IC50 [2]: 0.35 nM
- CC50 (TZM [7]): > 5000 nM
- TC10 [19]: 600 nM
- TC10 [3]: 930 nM
- IC50 [11]: 1.3 nM
- IC50 [12]: 14 nM
- IC50 [5]: 160 nM
- IC50 [16]: 1.3 nM
- Activity [6]: Non-Toxic
- IC50 [17]: 0.33 nM
- Activity (Neuron [21]): inactive
- IC50 [18]: 0.8 nM

SMILES: Cn1cnc(S(=O)(=O)n2nc(N)nc2Nc2ccc(Cl)cc2)c1
- EC50 [17]: < 100 nM
- Activity [18]: inactive

SMILES: N#C/C=C/c1ccc2c(S(=O)(=O)n3nc(Nc4ccc(CC#N)cc4)nc3N)cccc2c1
- CC50 (TZM [1]): 910 nM
- selectivity ratio [13]: 4100
- EC50 [17]: 0.22 nM
- EC50 [18]: 24.5 nM
